From paper PMC10505864 (Asian Pacific Journal of Cancer Prevention : APJCP, 2023)
In brackets after ≈: the same amount, converted by molar mass. Where two headings read alike, the source gives them in different places.

Assays:
[1] = system: MCF-7 (human breast cancer cells); experiment: MTT cell viability assay on MCF-7 cells; type: cell-based; conditions: for IC50 / inhibition at 30 µg/mL / inhibition at 60 µg/mL / inhibition at 130 µg/mL / inhibition at 250 µg/mL / inhibition at 500 µg/mL / inhibition at 1000 µg/mL: Homo sapiens, MCF7, 48 h; for IC50: read-out: IC50 µg/mL on MCF-7; for inhibition at 30 µg/mL / inhibition at 60 µg/mL / inhibition at 130 µg/mL / inhibition at 250 µg/mL / inhibition at 500 µg/mL / inhibition at 1000 µg/mL: read-out: Inhibition (%) of MCF-7 Cells
Procedure, shortened: (§1)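 PC3 cells grown in RPMI-1640 and MCF-7 cells in DMEM, each with 10% heat-inactivated FBS, penicillin/streptomycin, L-glutamine and amphotericin B. Seeded at 2 × 10^4 cells/well and grown to ~70% confluence (37°C, 5% CO2). Test compounds given as eight serial dilutions, starting at 1 mg/mL for drugs and 2.5 mg/mL for extract, for 48 h. MTT (5 mg/mL solution) added for 4 h at 25°C; A570 read.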

[2] = system: PC3 (human prostate cancer cells); experiment: MTT cell viability assay on PC3 cells; type: cell-based; conditions: for IC50 / inhibition at 30 µg/mL / inhibition at 60 µg/mL / inhibition at 130 µg/mL / inhibition at 250 µg/mL / inhibition at 500 µg/mL / inhibition at 1000 µg/mL: Homo sapiens, PC-3, 48 h; for IC50: read-out: IC50 µg/mL on PC3; for inhibition at 30 µg/mL / inhibition at 60 µg/mL / inhibition at 130 µg/mL / inhibition at 250 µg/mL / inhibition at 500 µg/mL / inhibition at 1000 µg/mL: read-out: Inhibition (%) of PC3 Cells; for cytotoxicity activity (in words): PC3
Procedure, shortened: as §1

[3] = Pharmacokinetic study of CBZ in rat plasma; type: in vivo, rat (Sprague Dawley)
Procedure, shortened: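 Male and female Sprague Dawley rats (~200 g), seven per group, fasted 24 h. Given 10 mg/kg by oral gavage, alone or after 30 mg/kg extract by gavage (three days before, repeated 30 min pre-dose). Orbital blood collected into EDTA from 0–24 h. Plasma precipitated with acetonitrile containing metronidazole benzoate internal standard, then C18 HPLC-UV at 285 nm. Calibration 75–5,000 ng/mL; samples run in duplicate.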

[4] = rat plasma, ref Salemaldajeh et al., 2015, cited from earlier work
[5] = ref Salemaldajeh et al., 2015; Emad et al., 2018; cited from earlier work
[6] = after oral administration; ref Salemaldajeh et al., 2015; Emad et al., 2018; cited from earlier work
[7] = both, Sprague Dawley, rat, plasma, po, 10 mg/kg
[8] = rat plasma, CBZ 10 mg/kg oral gavage, alone, listed as CBZ alone

| Compound | IC50 [1] | inhibition at 30 µg/mL [1] | inhibition at 60 µg/mL [1] | inhibition at 130 µg/mL [1] | inhibition at 250 µg/mL [1] | inhibition at 500 µg/mL [1] | inhibition at 1000 µg/mL [1] | IC50 [2] | inhibition at 30 µg/mL [2] | inhibition at 60 µg/mL [2] | inhibition at 130 µg/mL [2] | inhibition at 250 µg/mL [2] | inhibition at 500 µg/mL [2] | inhibition at 1000 µg/mL [2] | cytotoxicity activity (in words) ([2]; MTT, 48 h) | also measured |
| --- | --- | --- | --- | --- | --- | --- | --- | --- | --- | --- | --- | --- | --- | --- | --- | --- |
| CCCC(CCC)C(=O)O [VPA, valproic acid] | > 1000 µg/mL | 10.6% | 8.5% | 13.4% | 15.7% | 14.7% | 24.9% | > 1000 µg/mL | 19.8% | 10.7% | 2.62% | 0.74% | 0.24% | 26.7% | weak | cytotoxicity activity (in words) ([1]; MCF-7, MTT, 48 h): weak |
| N.N.[Cl][Pt][Cl] [Cisplatin] |  |  |  |  |  |  |  |  |  |  |  |  |  |  |  | IC50 µg/mL on MCF-7 ([1]; MTT, 48 h, mean ± SD): 14.6 ± 2.4 µg/mL; IC50 µg/mL on PC3 ([2]; MTT, 48 h, mean ± SD): 8.6 ± 1.5 µg/mL |
| NC(=O)N1c2ccccc2C=Cc2ccccc21 [CBZ, carbamazepine] | 250 ± 44 µg/mL (≈ 1060 µM) | 11.9% | 19.7% | 30.1% | 53.2% | 69.3% | 83.3% | 130 ± 27 µg/mL (≈ 550 µM) | 29.7% | 31.4% | 53% | 87.5% | 95.1% | 93.4% | robust | concentration at 24 h ([3]; both, Sprague Dawley, rat, plasma, oral, 10 mg/kg): 65.2 ng/mL; Cmax [3, 7]: 4630 ng/mL; Tmax [3, 7]: 3.5 h; k el [3, 7]: 5e-05 s⁻¹; AUC (0–24 h) [3, 8]: 49225 ng·h/mL; Half-life [3, 8]: 3.78 h; Cmax ([4]; CBZ alone): 4,130 ng/mL; Cmax ([4]; CBZ combined with graviola juice): 2,886 ng/mL; drug excreted unchanged without metabolism [5]: about 5%; binds to plasma proteins [6]: approximately 75% |
| COc1cccc2c1C(=O)c1c(O)c3c(c(O)c1C2=O)C[C@@](O)(C(=O)CO)C[C@@H]3O[C@H]1C[C@H](N)[C@H](O)[C@H](C)O1 [Doxorubicin] | 0.64 ± 0.04 µg/mL (≈ 1.18 µM) |  |  |  |  |  |  | 0.62 ± 0.06 µg/mL (≈ 1.14 µM) |  |  |  |  |  |  |  |  |
